Source: ChEMBL document CHEMBL3351752, “Discovery and in vivo evaluation of alcohol-containing benzothiazoles as potent dual-targeting bacterial DNA supercoiling inhibitors” (Bioorg Med Chem Lett, 2014)
Values after ≈ are worked out from the molar mass of the structure shown. Active and inactive are the calls of the source. The rule behind the calls is not given here.

What was measured:
Staphylococcus aureus [1] = experiment: Antimicrobial activity against methicillin-sensitive Staphylococcus aureus infected in neutropenic mouse assessed as log reduction in colony forming units at 100 mg/kg, iv administered at 2, 4 and 6 hrs post-inoculation measured 24 hrs post infection relative to control; type: functional
Staphylococcus aureus [2] = experiment: Antimicrobial activity against methicillin-sensitive Staphylococcus aureus infected in neutropenic mouse assessed as log reduction in colony forming units at 30 mg/kg, iv administered at 2, 4 and 6 hrs post-inoculation measured 24 hrs post infection relative to control; type: functional
Staphylococcus aureus [3] = experiment: Antibacterial activity against Staphylococcus aureus ATCC 29213 assessed as growth inhibition; type: functional
Staphylococcus aureus [4] = experiment: Antimicrobial activity against methicillin-sensitive Staphylococcus aureus infected in neutropenic mouse assessed as reduction in colony forming units administered iv at 2, 4 and 6 hrs post-inoculation measured 24 hrs post infection relative to control; type: functional, organism-based
Staphylococcus aureus [5] = experiment: Antimicrobial activity against Staphylococcus aureus ATCC 19636 infected in neutropenic mouse assessed as reduction in colony forming units at 25 mg/kg, iv administered as single dose measured 24 hrs post infection relative to control; type: functional, organism-based; parameters: dose 25 mg/kg
Haemophilus influenzae = experiment: Antibacterial activity against Haemophilus influenzae 49247 assessed as growth inhibition; type: functional
Streptococcus pyogenes [6] = experiment: Antibacterial activity against Streptococcus pyogenes 51339 assessed as growth inhibition; type: functional
Staphylococcus aureus [7] = experiment: Ratio of MIC for Staphylococcus aureus ATCC 29213 assessed as growth inhibition in presence of 50% horse serum to MIC for Staphylococcus aureus ATCC 29213 assessed as growth inhibition; type: functional
Streptococcus pyogenes [8] = experiment: Antimicrobial activity against Streptococcus pyogenes harboring ParE A53S mutant assessed as growth inhibition; type: functional
Staphylococcus aureus [9] = experiment: Antibacterial activity against Staphylococcus aureus ATCC 29213 assessed as growth inhibition in presence of 50% horse serum; type: functional
Staphylococcus aureus [10] = experiment: Antimicrobial activity against Staphylococcus aureus harboring GyrB T173N mutant assessed as growth inhibition; type: functional
Staphylococcus aureus [11] = experiment: Inhibition of Staphylococcus aureus DNA gyrase ATPase subunit GyrA2/GyrB2 after 60 mins by malachite green staining assay
[12] = Fraction unbound in mouse plasma by ultracentrifugation; type: ADME, cell-free
Summary of the method: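 Compound at 10 µM (1% DMSO) was equilibrated in neat plasma at 37 °C for 60 min. Duplicate aliquots were ultracentrifuged at 250,000g for 4.2 h at 37 °C. Free compound in the plasma-water supernatant was compared with uncentrifuged samples incubated alike. Uncentrifuged samples kept at 20 °C checked degradation, and diltiazem served as stability control. Analysis was by LCMS.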

Staphylococcus aureus [13] = experiment: Antimicrobial activity against methicillin-sensitive Staphylococcus aureus infected in neutropenic mouse assessed as log reduction in colony forming units at 30 mg/kg, iv administered as single dose measured 24 hrs post infection relative to control; type: functional, organism-based; parameters: dose 30 mg/kg
Summary of the method: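 Thigh infection in neutropenic female CD-1 mice (18–22 g), made neutropenic with ip cyclophosphamide (150 mg/kg day −4, 100 mg/kg day −1). Thighs inoculated with about 2 × 10^5 CFU of MSSA S. aureus ATCC 19636 from fresh overnight culture. Single iv dose at 30 mg/kg. Thighs harvested at 24 h, homogenized in saline on ice, serial dilutions plated on charcoal plates, colonies counted; log CFU reduction taken versus matched controls.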

Staphylococcus aureus [14] = experiment: Antimicrobial activity against Staphylococcus aureus ATCC 19636 infected in neutropenic mouse assessed as reduction in colony forming units at 100 mg/kg, po administered as single dose measured 24 hrs post infection relative to control; type: functional, organism-based; parameters: dose 100 mg/kg
Staphylococcus aureus [15] = experiment: Antimicrobial activity against Staphylococcus aureus ATCC 19636 infected in neutropenic mouse assessed as reduction in colony forming units at 30 mg/kg, iv administered as single dose measured 24 hrs post infection relative to control; type: functional, organism-based; parameters: dose 30 mg/kg

| SMILES | MIC (Staphylococcus aureus [3]) [µg/mL] | MIC (Haemophilus influenzae) [µg/mL] | MIC (Streptococcus pyogenes [6]) [µg/mL] | MIC (Staphylococcus aureus [9]) [µg/mL] | inhibitory concentration (Staphylococcus aureus [11]) [µg/mL] | fraction unbound [12] | further results |
| --- | --- | --- | --- | --- | --- | --- | --- |
| CCNC(=O)Nc1nc2cc(-c3cnc(N4CCC(CC)(C(=O)O)CC4)nc3)cc(/C=N/OC)c2s1 | 0.12 (≈ 0.235 µM) |  |  |  |  |  | FC (Staphylococcus aureus [1]): 4; FC (Staphylococcus aureus [2]): <3; Activity (Staphylococcus aureus [4]): Dose-dependent effect |
| CC(=O)NC[C@H]1CN(c2ccc(N3CCOCC3)c(F)c2)C(=O)O1 |  |  |  |  |  |  | Activity (Staphylococcus aureus [5]): Active |
| CCNC(=O)Nc1nc2cc(-c3cnc(CO)nc3)cc(-c3ccccn3)c2s1 | 0.03 (≈ 0.0738 µM) | 0.25 (≈ 0.615 µM) | 0.06 (≈ 0.148 µM) | 0.06 |  |  | Ratio (Staphylococcus aureus [7]): 2; MIC (Streptococcus pyogenes [8]): 0.5 µg/mL (≈ 1.23 µM); MIC (Staphylococcus aureus [10]): 0.25 µg/mL (≈ 0.615 µM) |
| CCNC(=O)Nc1nc2cc(-c3cnc(N4CCC(CC)(C(=O)O)CC4)nc3)cc(-c3ccccn3)c2s1 | 0.06 (≈ 0.113 µM) | 4 (≈ 7.52 µM) | 0.06 (≈ 0.113 µM) | 4 |  |  | FC (Staphylococcus aureus [1]): 4; Ratio (Staphylococcus aureus [7]): 64; MIC (Streptococcus pyogenes [8]): 0.5 µg/mL (≈ 0.94 µM); FC (Staphylococcus aureus [2]): <3; Activity (Staphylococcus aureus [4]): Dose-dependent effect; MIC (Staphylococcus aureus [10]): 0.25 µg/mL (≈ 0.47 µM) |
| CCNC(=O)Nc1nc2cc(-c3cnc(C(C)(C)O)nc3)cc(-c3cc(CN4CC[C@H](F)C4)ccn3)c2s1 | 0.12 (≈ 0.224 µM) | 2 (≈ 3.73 µM) | 0.06 (≈ 0.112 µM) | 0.25 | 0.008 | 0.061 |  |
| CCNC(=O)Nc1nc2cc(-c3cnc(C(C)(C)O)nc3)cc(-c3cc(CN4CC[C@@H](O)C4)ccn3)c2s1 | 0.5 (≈ 0.937 µM) | 4 (≈ 7.5 µM) | 0.25 (≈ 0.468 µM) | 0.5 | 0.007 | 0.194 |  |
| CCNC(=O)Nc1nc2cc(-c3cnc(C(C)(C)O)nc3)cc(-c3cc(CN4CCC(C)(O)C4)ccn3)c2s1 (stereo not drawn) | 0.5 (≈ 0.913 µM) | 8 (≈ 14.6 µM) | 0.25 (≈ 0.456 µM) | 0.25 | 0.008 | 0.194 |  |
| CN[C@H](CC(C)C)C(=O)N[C@H]1C(=O)N[C@@H](CC(N)=O)C(=O)N[C@H]2C(=O)N[C@H]3C(=O)N[C@H](C(=O)N[C@H](C(=O)O)c4cc(O)cc(O)c4-c4cc3ccc4O)[C@H](O)c3ccc(c(Cl)c3)Oc3cc2cc(c3O[C@@H]2O[C@H](CO)[C@@H](O)[C@H](O)[C@H]2O[C@H]2C[C@](C)(N)[C@H](O)[C@H](C)O2)Oc2ccc(cc2Cl)[C@H]1O |  |  |  |  |  |  | Activity (Staphylococcus aureus [13]): Active |
| CCNC(=O)Nc1nc2cc(-c3cnc(C(C)(C)O)nc3)cc(-c3ccccn3)c2s1 | 0.06 (≈ 0.138 µM) | 1 (≈ 2.3 µM) | 0.12 (≈ 0.276 µM) | 0.25 | 0.006 | 0.051 | Activity (Staphylococcus aureus [14]): Active; Activity (Staphylococcus aureus [15]): Active; Ratio (Staphylococcus aureus [7]): 4; MIC (Streptococcus pyogenes [8]): 1 µg/mL (≈ 2.3 µM); MIC (Staphylococcus aureus [10]): 0.25 µg/mL (≈ 0.575 µM) |
| CCNC(=O)Nc1nc2cc(-c3cnc(C(C)(C)O)nc3)cc(-c3cc(CN4CC[C@@H](F)C4)ccn3)c2s1 | 0.06 (≈ 0.112 µM) | 1 (≈ 1.87 µM) | 0.06 (≈ 0.112 µM) | 0.25 | 0.005 | 0.063 |  |
| CCNC(=O)Nc1nc2cc(-c3cnc(C(C)(C)O)nc3)cc(-c3cc(CN4CC(OC)C4)ccn3)c2s1 | 0.12 (≈ 0.225 µM) | 2 (≈ 3.75 µM) | 0.12 (≈ 0.225 µM) | 0.25 | 0.011 | 0.11 |  |
| CCNC(=O)Nc1nc2cc(-c3cnc(C(C)(C)O)nc3)cc(-c3cc(CN4CCC(F)(F)C4)ccn3)c2s1 | 0.06 (≈ 0.108 µM) | > 16 | 0.03 (≈ 0.0542 µM) | 0.25 | 0.007 | 0.041 |  |
| CCNC(=O)Nc1nc2cc(-c3cnc(C(C)O)nc3)cc(-c3ccccn3)c2s1 (stereo not drawn) | 0.03 (≈ 0.0713 µM) | 0.5 (≈ 1.19 µM) | 0.06 (≈ 0.143 µM) | 0.12 |  |  | Ratio (Staphylococcus aureus [7]): 4; MIC (Streptococcus pyogenes [8]): 1 µg/mL (≈ 2.38 µM); MIC (Staphylococcus aureus [10]): 0.25 µg/mL (≈ 0.595 µM) |
| CO[C@@H]1[C@@H](OC(N)=O)[C@@H](O)[C@H](Oc2ccc3c(O)c(NC(=O)c4ccc(O)c(CC=C(C)C)c4)c(=O)oc3c2C)OC1(C)C |  |  |  |  |  |  | Activity (Staphylococcus aureus [15]): Active |
